Results gathered from unrelated publications.
Target: Acetylcholinesterase (ACHE, Homo sapiens, UniProt P22303)
Observed: enzyme activity
Action: inhibitor

SMILES	technique	IC50 [µM]
COc1cc(-c2nc3ccccc3s2)cc2c1OCC(=O)N2CC(=O)N[C@@H](C)C(=O)O	Ellman	> 290
O=c1cc(CSc2ccc(N=Cc3cccc(O)c3)cc2)occ1O	Ellman	3.64
Cc1cc(C)cc(NC(=O)CSc2nnc(COc3ccc4ccccc4c3)n2-c2ccccc2)c1	Ellman	1.12
CC(C)c1cc2c(c(O)c1O)[C@@]1(C(=O)O)CCCC(C)(C)[C@@H]1CC2	–	0.00078
CCOc1cccc(NC(=O)CSc2nnc(COc3ccc4ccccc4c3)n2-c2ccccc2)c1	Ellman	1.15
CC[C@H](C)[C@@H](NC(=O)COc1c(NC(C)=O)cc(-c2nc3ccccc3s2)cc1OC)C(=O)O	Ellman	> 264
O=c1cc(CSc2ccc(N=Cc3ccc(Br)cc3)cc2)occ1O	Ellman	0.57
CC(C)c1cc2c(c(O)c1O)[C@@]13CCCC(C)(C)[C@@H]1[C@H](OC3=O)[C@H]2O	–	0.000734
O=c1cc(CSc2ccc(N=Cc3ccc(Cl)cc3)cc2)occ1O	Ellman	1.33
Cc1cccc(C)c1NC(=O)CSc1nnc(COc2ccc3ccccc3c2)n1-c1ccccc1	Ellman	1.01
CC(=O)c1c(C)c2cnc(Nc3ccc(C4CCN(CCS(C)(=O)=O)CC4)cn3)nc2n(C2CCCC2)c1=O	–	0.25
COc1cc(-c2nc3ccccc3s2)cc2c1OCC(=O)N2CC(=O)NCC(=O)O	Ellman	> 299
O=c1cc(CSc2ccc(N=Cc3ccc([N+](=O)[O-])cc3)cc2)occ1O	Ellman	8.38
Cc1ccc(NC(=O)CSc2nnc(COc3ccc4ccccc4c3)n2-c2ccccc2)c(C)c1	Ellman	0.697
COc1cc(-c2nc3ccccc3s2)cc2c1OCC(=O)N2CC(=O)N[C@H](C(=O)O)C(C)C	Ellman	> 273
